Data set [1] concerns Rattus norvegicus. In words: AUC in Sprague-Dawley rat at 30 mg/kg, po. The settings on record: in vivo.
Data set [2] can be described thus: Half life in Sprague-Dawley rat at 4 mg/kg, iv. The following applies: in vivo. Format: ADME, organism-based. The arrangement: dose 4 mg/kg, route intravenous. The essentials: (§1)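 Sprague–Dawley rats dosed iv at 4 mpk as the HCl salt in 60% PEG 200/water, 1 ml/kg.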
Data set [3] can be described thus: Volume of distribution at steady state in Sprague-Dawley rat at 4 mg/kg, iv. Also on record: dose 4 mg/kg, route intravenous. Format: ADME, organism-based. The settings on record: in vivo, read-out: Vdss. The procedure, abridged: as §1
The target in data set [4] is T1, Renin (Homo sapiens, UniProt P00797).
T1 sequence (P00797 whole entry): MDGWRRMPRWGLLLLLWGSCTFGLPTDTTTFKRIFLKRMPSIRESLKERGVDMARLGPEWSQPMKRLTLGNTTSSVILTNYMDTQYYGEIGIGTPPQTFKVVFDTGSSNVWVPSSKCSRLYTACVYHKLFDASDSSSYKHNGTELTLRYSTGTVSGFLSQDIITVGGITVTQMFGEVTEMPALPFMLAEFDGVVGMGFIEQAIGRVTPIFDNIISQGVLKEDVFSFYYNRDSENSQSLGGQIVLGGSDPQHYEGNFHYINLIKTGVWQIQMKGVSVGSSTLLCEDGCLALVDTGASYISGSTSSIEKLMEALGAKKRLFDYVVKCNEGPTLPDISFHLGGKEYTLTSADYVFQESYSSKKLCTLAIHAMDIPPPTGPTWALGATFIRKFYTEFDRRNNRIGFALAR
In words: Inhibition of human recombinant renin in plasma. The procedure, abridged:
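Pooled frozen human citrate plasma supplemented with recombinant human renin (150 pg/ml final). Inhibitor in DMSO at various concentrations added to a 7:1 mix of plasma and trapping anti-angiotensin I antibody (final antiserum 1:50,000) in Tris/EDTA, pH 7.2.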

Data set [5] concerns the target T1, Renin. As to the kind of experiment: Inhibition of human recombinant renin in phosphate buffer. The procedure, abridged: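 Recombinant human renin in PBS with 1 mM EDTA, 0.1% BSA, pH 7.4, premixed at 4 °C with human tetradecapeptide(1–14) substrate (stock 5 μM in 10 mM HCl) and hydroxyquinoline sulfate (stock 30 mM). Compounds diluted in DMSO were added, then incubated 3 h at 37 °C. Angiotensin I accumulation was measured; IC50 from % inhibition curve fit, mean of at least two experiments.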

The nature of data set [6]: AUC in Sprague-Dawley rat at 30 mg/kg, po. The settings on record: Sprague-Dawley, plasma.
Data set [7] in a line: Clearance in Sprague-Dawley rat at 4 mg/kg, iv. The arrangement: dose 4 mg/kg, route intravenous. The settings on record: in vivo. Format: ADME, organism-based. The essentials: as §1
The nature of data set [8]: Oral bioavailability in Sprague-Dawley rat at 30 mg/kg. The following applies: in vivo. Type of data set: ADME, organism-based. The essentials: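 Sprague–Dawley rats dosed orally at 30 mpk as the HCl salt in 0.5% methocel, 5 ml/kg; iv reference dose 4 mpk in 60% PEG 200/water, 1 ml/kg.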

This is an account of results in ChEMBL document CHEMBL1255516, “Identification of a new biaryl scaffold generating potent renin inhibitors” (Bioorg Med Chem Lett, 2010).

Usually AUC stands for the area under the concentration-time curve, a measure of exposure. A high value points to more exposure. A word on the half-life: it is the time in which the quantity being followed falls by half. The low end stands for fast loss, the high end for slow loss. In turn, `COCCCc1ccc(Cl)c(CN(C(=O)[C@@H](CN)Cc2ccc(OCCOc3c(Cl)cc(C)cc3Cl)cc2)C2CC2)c1` displayed an AUC in data set [1] of 8.3 µM·h. In addition, the half-life in data set [2] is 6 h. For the same compound, the Vd in data set [3] came to 12 L/kg.
For orientation: IC50 means the concentration that gives 50% inhibition. On to `COC(=O)CCc1ccccc1-c1ccc(C(CN)Cc2ccc(OCCOc3c(Cl)cc(C)cc3Cl)cc2)c(C)c1` (stereo not drawn), for which the IC50 in data set [4] was found to be 141 nM; in data set [5] it was 0.09 nM.
In the case of `Cc1cc(Cl)c(OCCOc2ccc(CC(CN)c3ccc(-c4ccccc4CCC(=O)N(C)C)cc3C)cc2)c(Cl)c1` (stereo not drawn), in data set [4], the IC50 was 1110 nM.
Take `Cc1cc(Cl)c(OCCOc2ccc(CC(CN)c3ccc(-c4ccccc4CCOC(N)=O)cc3C)cc2)c(Cl)c1` (stereo not drawn): the concentration for half-maximal inhibition (IC50) stood at 103 nM in data set [4] and 1.02 nM in data set [5].
The term clearance denotes the rate of elimination divided by the concentration. A high value points to efficient removal. One may read the bioavailability as dose-corrected exposure relative to a reference, in per cent. Low readings indicate little systemic uptake, high ones much systemic uptake. Compound `CC(=O)NCCc1ccccc1-c1ccc(C(CN)Cc2ccc(OCCOc3c(Cl)cc(C)cc3Cl)cc2)c(C)c1` (stereo not drawn) displayed an AUC in data set [6] of 5.5 µM·h. Moreover, the clearance in data set [7] is 34 mL/min/kg. The same compound had a half-life in data set [2] of 7 h. Also, in data set [3], the Vd came out at 9 L/kg. Also, the bioavailability in data set [8] stood at 23%. Further, in data set [5], the 50% inhibitory concentration (IC50) worked out at 0.04 nM.
`CC(=O)NCCCc1ccccc1-c1ccc(C(CN)Cc2ccc(OCCOc3c(Cl)cc(C)cc3Cl)cc2)c(C)c1` (stereo not drawn): the figures for the concentration for half-maximal inhibition (IC50) in data set [4] and in data set [5] were 131 nM and 0.97 nM, respectively.
Consider `Cc1cc(Cl)c(OCCOc2ccc(CC(CN)c3ccc(-c4ccccc4Cl)cc3Cl)cc2)c(Cl)c1` (stereo not drawn), for which the 50% inhibitory concentration (IC50) in data set [5] was 0.52 nM.
On the same count and under the same terms, then `COCCCc1ccccc1-c1ccc(C(CN)Cc2ccc(OCCOc3c(Cl)cc(C)cc3Cl)cc2)c(C)c1` (stereo not drawn), with 0.44 nM.
On to `COC(=O)Cc1ccccc1-c1ccc(C(CN)Cc2ccc(OCCOc3c(Cl)cc(C)cc3Cl)cc2)c(C)c1` (stereo not drawn), for which the half-inhibitory concentration (IC50) in data set [4] is 534 nM; in data set [5], 12.9 nM.
Regarding `CC(=O)NCc1ccccc1-c1ccc(C(CN)Cc2ccc(OCCOc3c(Cl)cc(C)cc3Cl)cc2)c(C)c1` (stereo not drawn), the IC50 in data set [4] is 138 nM; in data set [5] it was 2.1 nM.
In the same order, the values of `Cc1cc(Cl)c(OCCOc2ccc(CC(CN)c3ccc(-c4cnc5cnccn45)cc3C)cc2)c(Cl)c1` (stereo not drawn) are 416 nM and 3.9 nM.
In the same order, the values of `Cc1cc(Cl)c(OCCOc2ccc(CC(CN)c3ccc(-c4ccnc(N)c4)cc3C)cc2)c(Cl)c1` (stereo not drawn) are 228 nM and 1.7 nM.
The like results for `Cc1cc(Cl)c(OCCOc2ccc(CC(CN)c3ccc(-c4cncnc4)cc3C)cc2)c(Cl)c1` (stereo not drawn) were, in that order, 614 nM and 4.9 nM.
